≈ marks a conversion by molar mass, not a printed value.
Key:
Plasmodium falciparum = experiment: Antiplasmodial activity against Plasmodium falciparum 3D7 assessed as reduction in parasite growth by measuring DNA content after 3 days by PicoGreen staining based FLUOstar omega microplate reader analysis; type: functional, organism-based; conditions: 3D7, 72 h
Procedure, shortened: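 Asynchronous cultures in 2% hematocrit, RPMI-1640 complete medium with 0.5% Albumax, under 5% O2/5% CO2/90% N2 at 37 °C. Diluted to 0.5% parasitemia, inhibitors 1.2 nM to 492.4 µM added at start. Growth read after 3 days as DNA content by PicoGreen fluorescence (485/528 nm). IC50 from 4-parameter nonlinear regression; technical duplicate, biological triplicate.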

[1] = test system: Mycobacterium tuberculosis; experiment: Antibacterial activity against Mycobacterium tuberculosis H37Rv assessed as reduction in bacterial growth incubated for 2 weeks by macroscopic plate reader analysis; type: functional; conditions: 336 h
Procedure, shortened: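 H37Rv grown in 7H9 broth with 0.08% NaCl, 0.4% glucose, 0.05% casitone and 0.05% tyloxapol, then diluted 1:500. Compounds were made as 20 mg/mL DMSO stocks and run as eleven 2-fold serial dilutions. Plates were held 2 weeks at 37 °C and MIC99 was read macroscopically. Three independent measurements.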

[2] = molecular target: T1, 1-deoxy-D-xylulose 5-phosphate reductoisomerase, apicoplastic (Plasmodium falciparum (isolate 3D7)) (UniProt Q8IKG4); experiment: Inhibition of Plasmodium falciparum DXR expressed in Escherichia coli BL21 CodonPlus (DE3)-RIL cells assessed as remaining activity using DOXP as substrate at 100 uM in presence of NADPH by UV-visible spectrophotometry relative to control
T1 sequence (whole entry): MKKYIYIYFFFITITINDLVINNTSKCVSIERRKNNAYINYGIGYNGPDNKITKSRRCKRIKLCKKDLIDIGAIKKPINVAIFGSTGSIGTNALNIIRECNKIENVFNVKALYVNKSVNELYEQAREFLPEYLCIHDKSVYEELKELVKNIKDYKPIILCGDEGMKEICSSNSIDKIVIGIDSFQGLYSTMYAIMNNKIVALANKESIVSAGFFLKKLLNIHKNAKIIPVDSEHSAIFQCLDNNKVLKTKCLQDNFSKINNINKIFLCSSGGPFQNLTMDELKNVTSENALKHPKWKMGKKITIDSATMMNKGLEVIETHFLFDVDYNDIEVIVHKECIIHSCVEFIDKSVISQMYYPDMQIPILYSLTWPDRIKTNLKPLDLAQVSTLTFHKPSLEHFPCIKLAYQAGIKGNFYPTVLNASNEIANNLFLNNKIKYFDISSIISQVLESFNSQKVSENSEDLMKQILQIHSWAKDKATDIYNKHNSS
Procedure, shortened: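 Recombinant His-tagged PfDXR purified by TALON affinity. Assay at 37 °C in 100 mM Tris pH 7.8, 25 mM MgCl2, 0.86 µM enzyme, 150 µM NADPH; reaction started with 144 µM DOXP. NADPH oxidation followed at 340 nm. Single inhibitor concentration 100 µM, given as percent remaining activity; technical duplicates.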

[3] = molecular target: T2, 1-deoxy-D-xylulose 5-phosphate reductoisomerase (Mycobacterium tuberculosis) (UniProt P9WNS1); experiment: Inhibition of Mycobacterium tuberculosis DXR expressed in Escherichia coli BL21 CodonPlus (DE3)-RIL cells assessed as remaining activity using DOXP as substrate at 100 uM in presence of NADPH by UV-visible spectrophotometry relative to control
T2 sequence (whole entry): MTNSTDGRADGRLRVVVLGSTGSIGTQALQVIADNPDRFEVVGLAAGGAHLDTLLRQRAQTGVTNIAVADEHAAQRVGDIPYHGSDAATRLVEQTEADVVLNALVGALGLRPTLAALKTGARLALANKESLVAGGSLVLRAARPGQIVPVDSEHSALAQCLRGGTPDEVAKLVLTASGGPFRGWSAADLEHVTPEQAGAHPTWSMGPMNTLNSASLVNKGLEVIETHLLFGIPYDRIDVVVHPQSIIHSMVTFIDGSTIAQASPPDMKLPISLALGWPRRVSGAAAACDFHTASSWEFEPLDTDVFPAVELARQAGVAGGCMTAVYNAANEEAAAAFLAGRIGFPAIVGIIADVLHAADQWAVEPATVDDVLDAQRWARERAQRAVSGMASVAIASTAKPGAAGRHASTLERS
Procedure, shortened: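 Recombinant MtbDXR (pET101/D-TOPO in E. coli BL21 CodonPlus (DE3)-RIL, IMAC-purified) at 0.89 µM in 100 mM MES pH 6.5, 25 mM MgCl2, 150 µM NADPH, 47 µM DOXP, 37 °C. Inhibitor was tested at a single 100 µM. NADPH oxidation was followed at 340 nm, and percent remaining activity was reported. Technical duplicates.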

[4] = molecular target: T3, 1-deoxy-D-xylulose 5-phosphate reductoisomerase, apicoplastic (Plasmodium falciparum (isolate 3D7), UniProt Q8IKG4); experiment: Inhibition of Plasmodium falciparum DXR expressed in Escherichia coli BL21 CodonPlus (DE3)-RIL cells using DOXP as substrate in presence of NADPH by UV-visible spectrophotometry
T3 sequence (Q8IKG4 whole entry): T1 sequence (whole entry)

[5] = molecular target: T1, 1-deoxy-D-xylulose 5-phosphate reductoisomerase, apicoplastic (Plasmodium falciparum (isolate 3D7)); experiment: Inhibition of Plasmodium falciparum DXR expressed in Escherichia coli BL21 CodonPlus (DE3)-RIL cells using DOXP as substrate at 100 uM in presence of NADPH by UV-visible spectrophotometry relative to control
Procedure, shortened: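 PfDXR single-point test at 100 µM inhibitor. Conditions: 0.86 µM IMAC-purified enzyme, 100 mM Tris pH 7.8, 25 mM MgCl2, 150 µM NADPH, 37 °C. Reaction was started with 144 µM DOXP, and NADPH oxidation was monitored at 340 nm. Percent remaining activity was reported; technical duplicates.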

How did the IC50 (Plasmodium falciparum) turn out when `CC(=O)N(CCC(c1ccc(Cl)c(Cl)c1)P(=O)(OCOC(=O)C(C)(C)C)OCOC(=O)C(C)(C)C)OC(C)c1ccc(C)cc1` (stereo not drawn) was run?
Its IC50 is 31.9 µM.

And the MIC [1]?
Its MIC is 18.2 µM (≈ 12.5 µg/mL).

With `CC(=O)N(CCC(c1ccc(Cl)c(Cl)c1)P(=O)(O)O)OCc1ccc(Br)cc1` (stereo not drawn) as the compound, how does the Activity [2] read?
The Activity was 53.1%.

And the IC50 (Plasmodium falciparum)?
Its IC50 is 67.8 µM.

And the Activity [3]?
Its Activity is 72.3%.

And the MIC [1]?
Its MIC is > 92 µM.

How did the Activity [2] turn out when `CC(=O)N(CCC(c1ccc(Cl)c(Cl)c1)P(=O)(O)O)OCc1ccc2ccccc2c1` (stereo not drawn) was run?
Its Activity is 46.6%.

What about the IC50 (Plasmodium falciparum) of the same compound?
Its IC50 is 60.9 µM.

What about the Activity [3] of the same compound?
Its Activity is 82.1%.

And the MIC [1]?
Its MIC is 24.2 µM (≈ 11.7 µg/mL).

What does the source list for `CC(=O)N(O)CCC(c1ccc(Cl)c(Cl)c1)P(=O)(O)O` (stereo not drawn)?
IC50 [4]: 13.6 µM; IC50 (Plasmodium falciparum): 18.6 µM; Activity [3]: 15.7%; MIC [1]: > 266 µM; inhibition [5]: > 90%

For `CC(=O)N(CCC(c1ccc(Cl)c(Cl)c1)P(=O)(OCOC(=O)C(C)(C)C)OCOC(=O)C(C)(C)C)OCc1ccccc1` (stereo not drawn), which IC50 (Plasmodium falciparum) is on record?
The IC50 was 41.6 µM.

And the MIC [1]?
Its MIC is 9.5 µM (≈ 6.28 µg/mL).

Which results are given for `CC(=O)N(CCC(c1ccc(Cl)c(Cl)c1)P(=O)(O)O)OC(C)c1ccc(Cl)cc1` (stereo not drawn)?
IC50 [4]: 20.4 µM; IC50 (Plasmodium falciparum): 68.6 µM; Activity [3]: 66.2%; MIC [1]: 72 µM (≈ 34.6 µg/mL); inhibition [5]: > 90%

`CC(=O)N(CCC(c1ccc(Cl)c(Cl)c1)P(=O)(OCOC(=O)C(C)(C)C)OCOC(=O)C(C)(C)C)OCc1ccc(C(C)C)cc1` (stereo not drawn) was tested. Which IC50 (Plasmodium falciparum) did it give?
Its IC50 is 13.9 µM.

What about the MIC [1] of the same compound?
The MIC was 17.8 µM (≈ 12.5 µg/mL).

For `CC(=O)N(CCC(c1ccc(Cl)c(Cl)c1)P(=O)(O)O)OCc1ccc(-c2ccccc2)cc1` (stereo not drawn), which Activity [2] is on record?
The Activity was 27%.

What about the IC50 (Plasmodium falciparum) of the same compound?
Its IC50 is 86.4 µM.

And the Activity [3]?
The Activity was 93.9%.

And the MIC [1]?
Its MIC is 23.1 µM (≈ 11.7 µg/mL).

For `CC(=O)N(CCC(c1ccc(Cl)c(Cl)c1)P(=O)(OCOC(=O)C(C)(C)C)OCOC(=O)C(C)(C)C)OC(C)c1ccc(F)cc1` (stereo not drawn), which IC50 (Plasmodium falciparum) is on record?
Its IC50 is 21.2 µM.

What about the MIC [1] of the same compound?
The MIC was 6.6 µM (≈ 4.57 µg/mL).

With `CC(=O)N(CCC(c1ccc(Cl)c(Cl)c1)P(=O)(OCOC(=O)C(C)(C)C)OCOC(=O)C(C)(C)C)OC(C)c1ccc(C(F)(F)F)cc1` (stereo not drawn) as the compound, how does the IC50 (Plasmodium falciparum) read?
The IC50 was 23.8 µM.

What about the MIC [1] of the same compound?
Its MIC is > 134 µM.

With `CC(=O)N(CCC(c1ccc(Cl)c(Cl)c1)P(=O)(OCOC(=O)C(C)(C)C)OCOC(=O)C(C)(C)C)OC(C)c1ccccc1` (stereo not drawn) as the compound, how does the IC50 (Plasmodium falciparum) read?
The IC50 was 5.22 µM.

What about the MIC [1] of the same compound?
The MIC was 3.9 µM (≈ 2.63 µg/mL).

For `CC(=O)N(CCC(c1ccc(Cl)c(Cl)c1)P(=O)(OCOC(=O)C(C)(C)C)OCOC(=O)C(C)(C)C)OCCCCc1ccccc1` (stereo not drawn), which IC50 (Plasmodium falciparum) is on record?
The IC50 was 13.9 µM.

What about the MIC [1] of the same compound?
Its MIC is 17.8 µM (≈ 12.5 µg/mL).

Which IC50 (Plasmodium falciparum) does the source give for `CC(=O)N(CCC(c1ccc(Cl)c(Cl)c1)P(=O)(OCOC(=O)C(C)(C)C)OCOC(=O)C(C)(C)C)OCc1ccc2ccccc2c1` (stereo not drawn) here?
Its IC50 is 14 µM.

And the MIC [1]?
The MIC was 8.8 µM (≈ 6.25 µg/mL).
